Source: ChEMBL document CHEMBL1140795, “Antimicrobial activities of the bromophenols from the red alga Odonthalia corymbifera and some synthetic derivatives” (2008)
In brackets after ≈: the same amount, converted by molar mass.

Columns and labels:
[1] = system: Staphylococcus aureus; test: Antibacterial activity against Staphylococcus aureus ATCC 6538p after 24 hrs; type: functional
Procedure, shortened: (§1)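 Bacteria were grown overnight in LB broth at 37 °C, harvested by centrifugation and washed twice with sterile water. Test compounds were dissolved as DMSO stocks and serially diluted twofold in Standard method broth. Wells received broth containing about 10⁵ cfu/ml of bacteria and were incubated 24 h at 37 °C. The MIC was recorded.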

[2] = system: Bacillus subtilis; test: Antibacterial activity against Bacillus subtilis ATCC 6633 after 24 hrs; type: functional; conditions: ATCC 6633, 24 h; procedure, shortened: as §1
[3] = system: Micrococcus luteus; test: Antibacterial activity against Micrococcus luteus IFC 12708 after 24 hrs; type: functional; procedure, shortened: as §1
[4] = system: Proteus vulgaris; test: Antibacterial activity against Proteus vulgaris ATCC 3851 after 24 hrs; type: functional; conditions: ATCC 3851, 24 h; procedure, shortened: as §1
[5] = system: Salmonella typhimurium; test: Antibacterial activity against Salmonella Typhimurium ATCC 14028 after 24 hrs; type: functional, Salmonella enterica subsp. enterica serovar Typhimurium; conditions: Salmonella enterica, ATCC 14028, 24 h; procedure, shortened: as §1
[6] = system: Escherichia coli; test: Antibacterial activity against Escherichia coli ATCC 25922 after 24 hrs; type: functional; conditions: ATCC 25922, 24 h; procedure, shortened: as §1
[7] = system: Candida albicans; test: Antifungal activity against Candida albicans ATCC 10231 after 48 to 72 hrs; type: functional
Procedure, shortened: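 C. albicans ATCC 10231 was grown 48 h at 28 °C in YPD broth (1% yeast extract, 2% peptone, 2% dextrose), centrifuged and washed twice with sterile water. Compounds were dissolved in DMSO and serially diluted twofold in potato dextrose broth. Wells received broth containing about 10³ cells/ml and were incubated 48–72 h at 28 °C. The MIC was recorded.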

[8] = system: Aspergillus fumigatus; test: Antifungal activity against Aspergillus fumigatus HIC6094 after 48 to 72 hrs; type: functional
Procedure, shortened: (§2)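 Filamentous fungi were grown on potato dextrose agar for 2 weeks at 28 °C. Spores were washed three times in sterile water and resuspended at 10⁵ spores/ml. Compounds were dissolved in DMSO and serially diluted twofold in potato dextrose broth. Wells received broth containing about 10⁴ cells/ml and were incubated 48–72 h at 28 °C. The MIC was recorded.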

[9] = system: Trichophyton rubrum; test: Antifungal activity against Trichophyton rubrum IFO 9185 after 48 to 72 hrs; type: functional; procedure, shortened: as §2
[10] = system: Trichophyton benhamiae; test: Antifungal activity against Trichophyton mentagrophytes IFO 40996 after 48 to 72 hrs; type: functional, Arthroderma benhamiae; procedure, shortened: as §2

In the case of COCc1cc(O)c(O)c(Br)c1Cc1cc(O)c(O)c(Br)c1Br, the MIC [1] is reported as 25 µg/mL (≈ 48.7 µM), the MIC [2] is reported as 25 µg/mL (≈ 48.7 µM) and the MIC [3] is reported as 25 µg/mL (≈ 48.7 µM). For the same compound, the MIC [4] was 25 µg/mL (≈ 48.7 µM), the MIC [5] was 25 µg/mL (≈ 48.7 µM) and the MIC [6] was greater than 100 µg/mL. For the same compound, the MIC [7] was 25 µg/mL (≈ 48.7 µM), the MIC [8] was 25 µg/mL (≈ 48.7 µM) and the MIC [9] was 25 µg/mL (≈ 48.7 µM). It also gave an MIC [10] of 25 µg/mL (≈ 48.7 µM).
For OCc1cc(O)c(O)cc1Cc1ccc(O)c(O)c1, the MIC [1] was greater than 100 µg/mL, the MIC [2] was greater than 100 µg/mL and the MIC [3] was greater than 100 µg/mL. For the same compound, the MIC [4] was greater than 100 µg/mL, the MIC [5] was greater than 100 µg/mL and the MIC [6] was greater than 100 µg/mL. It also gave an MIC [7] greater than 100 µg/mL, an MIC [8] greater than 100 µg/mL and an MIC [9] greater than 100 µg/mL. For the same compound, the MIC [10] was greater than 100 µg/mL.
For Oc1c(Br)cc(Cc2cc(Br)c(O)c(Br)c2O)c(O)c1Br, the MIC [1] was greater than 100 µg/mL, the MIC [2] was greater than 100 µg/mL and the MIC [3] was greater than 100 µg/mL. For the same compound, the MIC [4] was greater than 100 µg/mL, the MIC [5] was greater than 100 µg/mL and the MIC [6] was greater than 100 µg/mL. For the same compound, the MIC [7] was greater than 100 µg/mL, the MIC [8] was greater than 100 µg/mL and the MIC [9] was greater than 100 µg/mL. The MIC [10] was greater than 100 µg/mL.
With Oc1ccc(Br)cc1Cc1cc(Br)ccc1O the MIC [1] was 3.12 µg/mL (≈ 8.71 µM), the MIC [2] was 3.12 µg/mL (≈ 8.71 µM) and the MIC [3] was 1.56 µg/mL (≈ 4.36 µM). The MIC [4] was 3.12 µg/mL (≈ 8.71 µM), the MIC [5] was 3.12 µg/mL (≈ 8.71 µM) and the MIC [6] was greater than 100 µg/mL. It also gave an MIC [7] greater than 100 µg/mL, an MIC [8] greater than 100 µg/mL and an MIC [9] greater than 100 µg/mL. For the same compound, the MIC [10] was greater than 100 µg/mL.
Oc1c(Br)cc(Br)cc1Cc1cc(Br)cc(Br)c1O gave an MIC [1] of 1.56 µg/mL (≈ 3.02 µM), an MIC [2] of 1.56 µg/mL (≈ 3.02 µM) and an MIC [3] of 1.56 µg/mL (≈ 3.02 µM). It also gave an MIC [4] of 1.56 µg/mL (≈ 3.02 µM), an MIC [5] of 3.12 µg/mL (≈ 6.05 µM) and an MIC [6] greater than 100 µg/mL. The MIC [7] was greater than 100 µg/mL, the MIC [8] was greater than 100 µg/mL and the MIC [9] was greater than 100 µg/mL. The MIC [10] was greater than 100 µg/mL.
Work on Oc1ccc(Cc2ccc(O)c(Br)c2)cc1Br yielded an MIC [1] of 25 µg/mL (≈ 69.8 µM), an MIC [2] of 12.5 µg/mL (≈ 34.9 µM) and an MIC [3] of 12.5 µg/mL (≈ 34.9 µM). For the same compound, the MIC [4] was 25 µg/mL (≈ 69.8 µM), the MIC [5] was 25 µg/mL (≈ 69.8 µM) and the MIC [6] was greater than 100 µg/mL. It also gave an MIC [7] greater than 100 µg/mL, an MIC [8] greater than 100 µg/mL and an MIC [9] greater than 100 µg/mL. For the same compound, the MIC [10] was greater than 100 µg/mL.
For Oc1cc(Cc2cc(O)c(O)c(Br)c2Br)c(Br)c(Br)c1O, the MIC [1] was 25 µg/mL (≈ 45.6 µM), the MIC [2] was 25 µg/mL (≈ 45.6 µM) and the MIC [3] was 25 µg/mL (≈ 45.6 µM). The MIC [4] was 50 µg/mL (≈ 91.3 µM), the MIC [5] was 50 µg/mL (≈ 91.3 µM) and the MIC [6] was greater than 100 µg/mL. For the same compound, the MIC [7] was 1.56 µg/mL (≈ 2.85 µM), the MIC [8] was 0.78 µg/mL (≈ 1.42 µM) and the MIC [9] was 1.56 µg/mL (≈ 2.85 µM). The MIC [10] was 1.56 µg/mL (≈ 2.85 µM).
Work on Oc1ccc(Cc2ccc(O)c(O)c2)cc1O yielded an MIC [1] greater than 100 µg/mL, an MIC [2] greater than 100 µg/mL and an MIC [3] greater than 100 µg/mL. The MIC [4] was greater than 100 µg/mL, the MIC [5] was greater than 100 µg/mL and the MIC [6] was greater than 100 µg/mL. For the same compound, the MIC [7] was greater than 100 µg/mL, the MIC [8] was greater than 100 µg/mL and the MIC [9] was greater than 100 µg/mL. For the same compound, the MIC [10] was greater than 100 µg/mL.
Work on OCc1cc(O)c(O)c(Br)c1Cc1cc(O)c(O)c(Br)c1Br yielded an MIC [1] of 50 µg/mL (≈ 100 µM), an MIC [2] of 100 µg/mL (≈ 200 µM) and an MIC [3] of 50 µg/mL (≈ 100 µM). It also gave an MIC [4] of 100 µg/mL (≈ 200 µM), an MIC [5] of 100 µg/mL (≈ 200 µM) and an MIC [6] greater than 100 µg/mL. The MIC [7] was 100 µg/mL (≈ 200 µM), the MIC [8] was greater than 100 µg/mL and the MIC [9] was 50 µg/mL (≈ 100 µM). It also gave an MIC [10] of 50 µg/mL (≈ 100 µM).
Oc1c(Br)cc(Cc2cc(Br)c(O)c(Br)c2)cc1Br was tested, and the MIC [1] was greater than 100 µg/mL, the MIC [2] was greater than 100 µg/mL and the MIC [3] was greater than 100 µg/mL. The MIC [4] was greater than 100 µg/mL, the MIC [5] was greater than 100 µg/mL and the MIC [6] was greater than 100 µg/mL. For the same compound, the MIC [7] was greater than 100 µg/mL, the MIC [8] was greater than 100 µg/mL and the MIC [9] was greater than 100 µg/mL. It also gave an MIC [10] greater than 100 µg/mL.
In the case of COCc1cc(O)c(O)c(Br)c1Br, the MIC [1] is reported as greater than 100 µg/mL, the MIC [2] is reported as greater than 100 µg/mL and the MIC [3] is reported as greater than 100 µg/mL. It also gave an MIC [4] greater than 100 µg/mL, an MIC [5] greater than 100 µg/mL and an MIC [6] greater than 100 µg/mL. The MIC [7] was 100 µg/mL (≈ 321 µM), the MIC [8] was greater than 100 µg/mL and the MIC [9] was 12.5 µg/mL (≈ 40.1 µM). The MIC [10] was 12.5 µg/mL (≈ 40.1 µM).
In the case of Oc1ccc(Cc2cc(Br)c(O)c(Br)c2)cc1Br, the MIC [1] is reported as 12.5 µg/mL (≈ 28.6 µM), the MIC [2] is reported as 6.25 µg/mL (≈ 14.3 µM) and the MIC [3] is reported as 6.25 µg/mL (≈ 14.3 µM). The MIC [4] was 6.25 µg/mL (≈ 14.3 µM), the MIC [5] was 6.25 µg/mL (≈ 14.3 µM) and the MIC [6] was greater than 100 µg/mL. For the same compound, the MIC [7] was greater than 100 µg/mL, the MIC [8] was greater than 100 µg/mL and the MIC [9] was greater than 100 µg/mL. For the same compound, the MIC [10] was greater than 100 µg/mL.
For Oc1ccccc1Cc1cc(Br)ccc1O, the MIC [1] was 25 µg/mL (≈ 89.6 µM), the MIC [2] was 25 µg/mL (≈ 89.6 µM) and the MIC [3] was 25 µg/mL (≈ 89.6 µM). The MIC [4] was 25 µg/mL (≈ 89.6 µM), the MIC [5] was 25 µg/mL (≈ 89.6 µM) and the MIC [6] was greater than 100 µg/mL. For the same compound, the MIC [7] was greater than 100 µg/mL, the MIC [8] was greater than 100 µg/mL and the MIC [9] was greater than 100 µg/mL. For the same compound, the MIC [10] was greater than 100 µg/mL.
Work on NCCc1cc(Br)c(O)c(Br)c1 yielded an MIC [1] of 100 µg/mL (≈ 339 µM), an MIC [2] greater than 100 µg/mL and an MIC [3] greater than 100 µg/mL. The MIC [4] was greater than 100 µg/mL, the MIC [5] was greater than 100 µg/mL and the MIC [6] was greater than 100 µg/mL. For the same compound, the MIC [7] was 100 µg/mL (≈ 339 µM), the MIC [8] was greater than 100 µg/mL and the MIC [9] was greater than 100 µg/mL. The MIC [10] was greater than 100 µg/mL.
C[C@@H]1[C@H](O)[C@@H](C)/C=C/C=C/C=C/C=C/C=C/C=C/C=C/[C@H](O[C@@H]2O[C@H](C)[C@@H](O)[C@H](N)[C@@H]2O)C[C@@H]2O[C@](O)(C[C@@H](O)C[C@@H](O)[C@H](O)CC[C@@H](O)C[C@@H](O)CC(=O)O[C@H]1C)C[C@H](O)[C@H]2C(=O)O [AMPHOTERICIN B] gave an MIC [7] of 6.25 µg/mL (≈ 6.76 µM), an MIC [8] of 3.12 µg/mL (≈ 3.38 µM) and an MIC [9] of 3.12 µg/mL (≈ 3.38 µM). The MIC [10] was 3.12 µg/mL (≈ 3.38 µM).
CC1(C)S[C@@H]2[C@H](NC(=O)[C@H](N)c3ccccc3)C(=O)N2[C@H]1C(=O)O [AMPICILLIN] was tested, and the MIC [1] was 1.56 µg/mL (≈ 4.46 µM), the MIC [2] was 1.56 µg/mL (≈ 4.46 µM) and the MIC [3] was 1.56 µg/mL (≈ 4.46 µM). It also gave an MIC [4] of 3.12 µg/mL (≈ 8.93 µM), an MIC [5] of 3.12 µg/mL (≈ 8.93 µM) and an MIC [6] of 12.5 µg/mL (≈ 35.8 µM).
Compound OCc1cc(O)c(O)c(Br)c1Br [LANOSOL] has an MIC [1] greater than 100 µg/mL, an MIC [2] greater than 100 µg/mL and an MIC [3] greater than 100 µg/mL. It also gave an MIC [4] greater than 100 µg/mL, an MIC [5] greater than 100 µg/mL and an MIC [6] greater than 100 µg/mL. For the same compound, the MIC [7] was greater than 100 µg/mL, the MIC [8] was greater than 100 µg/mL and the MIC [9] was 50 µg/mL (≈ 168 µM). For the same compound, the MIC [10] was 50 µg/mL (≈ 168 µM).
